Results taken from ChEMBL document CHEMBL1132173, “Novel derivatives of 2-pyridinemethylamine as selective, potent, and orally active agonists at 5-HT1A receptors” (J Med Chem, 1999).

What was measured:
Rattus norvegicus [1] = test: Effective intraperitoneal dose in vivo in rat after 15 mins to induce lower lip retraction; type: functional; conditions: ip, 0.25 h
Method in brief: (§1)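 Observed in 10 min windows centred 15 and 60 min post-dose, 10 s each minute, scoring lower lip retraction present or absent (0–10).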

Rattus norvegicus [2] = test: Induction of lower lip retraction in rat 60 min after administration, effective peroral dose determined in vivo; type: functional; conditions: po, 1 h; method in brief: as §1
[3] = target: T1, 5-hydroxytryptamine receptor 1A (Homo sapiens, UniProt P08908); test: In vitro effective concentration required to inhibit forskolin-stimulated cAMP levels in HA7 cells expressing human 5-HT1A receptor; type: functional, cell-based
T1 sequence (P08908 whole entry): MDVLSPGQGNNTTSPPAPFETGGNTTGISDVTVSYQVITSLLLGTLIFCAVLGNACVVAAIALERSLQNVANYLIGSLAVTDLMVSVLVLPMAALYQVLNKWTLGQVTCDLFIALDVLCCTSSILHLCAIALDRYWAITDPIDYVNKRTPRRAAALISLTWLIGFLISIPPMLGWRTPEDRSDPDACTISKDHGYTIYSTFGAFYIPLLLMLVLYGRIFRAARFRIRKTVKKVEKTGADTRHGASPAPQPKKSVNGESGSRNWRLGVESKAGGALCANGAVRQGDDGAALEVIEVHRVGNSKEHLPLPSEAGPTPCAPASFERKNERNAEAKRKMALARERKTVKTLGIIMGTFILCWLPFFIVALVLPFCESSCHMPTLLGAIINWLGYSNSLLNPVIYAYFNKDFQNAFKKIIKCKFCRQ
Method in brief: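 HeLa HA7 cells stably expressing human 5-HT1A, at 80–90% confluency, antibiotic-free for 24 h. Preincubated 10 min at RT in DMEM/10 mM Hepes, then drug at 0.1 nM–100 µM with 100 µM forskolin and 100 µM IBMX for 10 min at RT. Stopped with 0.1 N HCl; cAMP by radioimmunoassay as % of forskolin control; pEC50.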

[4] = target: T2, 5-hydroxytryptamine receptor 1A (Rattus norvegicus, UniProt P19327); test: Binding affinity towards 5-hydroxytryptamine 1A receptor in rat cortex using [3H]8-OH-DPAT as a radioligand
T2 sequence (P19327 whole entry): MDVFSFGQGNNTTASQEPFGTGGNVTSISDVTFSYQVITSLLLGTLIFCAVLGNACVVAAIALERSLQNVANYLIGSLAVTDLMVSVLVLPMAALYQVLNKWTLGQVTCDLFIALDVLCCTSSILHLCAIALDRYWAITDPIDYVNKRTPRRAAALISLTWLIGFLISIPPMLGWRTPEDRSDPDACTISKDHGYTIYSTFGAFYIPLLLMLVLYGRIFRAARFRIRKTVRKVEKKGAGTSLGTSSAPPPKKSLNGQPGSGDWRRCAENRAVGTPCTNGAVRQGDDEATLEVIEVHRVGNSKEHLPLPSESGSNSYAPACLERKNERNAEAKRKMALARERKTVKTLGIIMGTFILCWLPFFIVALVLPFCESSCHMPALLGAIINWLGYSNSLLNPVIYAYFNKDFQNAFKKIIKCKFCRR
Method in brief: (§2)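 Rat tissue membranes, competition against radioligand at 23 °C. Nonspecific binding: 5-HT for 5-HT1A (30 min), (+)-butaclamol for D2 (60 min), phentolamine for α1 (30 min). Tris HCl 50 mM pH 7.4 buffers. Filtration through glass-fibre filters, then scintillation counting. Run in triplicate; IC50 by nonlinear regression; Ki by Cheng–Prusoff; mean pKi of three determinations.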

D(2) dopamine receptor = D(2) dopamine receptor (Rattus norvegicus, UniProt P61169); test: Binding affinity towards Dopamine receptor D2 in rat striatum using YM-09151-2 as a radioligand; type: tissue-based; method in brief: as §2
Sequence of D(2) dopamine receptor (P61169 whole entry): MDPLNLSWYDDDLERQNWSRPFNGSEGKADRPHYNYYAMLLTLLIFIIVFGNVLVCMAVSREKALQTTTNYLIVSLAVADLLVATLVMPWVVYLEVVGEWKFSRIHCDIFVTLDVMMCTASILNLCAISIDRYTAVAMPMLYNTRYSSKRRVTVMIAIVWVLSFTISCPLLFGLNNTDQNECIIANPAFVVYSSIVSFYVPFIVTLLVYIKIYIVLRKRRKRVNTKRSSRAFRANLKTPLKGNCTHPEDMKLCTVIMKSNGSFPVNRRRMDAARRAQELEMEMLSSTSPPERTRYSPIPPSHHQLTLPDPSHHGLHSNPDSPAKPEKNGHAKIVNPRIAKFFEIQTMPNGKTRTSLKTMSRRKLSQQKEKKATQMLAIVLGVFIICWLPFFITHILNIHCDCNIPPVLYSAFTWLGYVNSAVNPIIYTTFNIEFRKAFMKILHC

[5] = target: T3, Adrenergic receptor alpha-1 (Rattus norvegicus, UniProt P15823+P23944+P43140); test: Binding affinity towards Alpha-1 adrenergic receptor using prazosin as a radioligand in rat cortex; method in brief: as §2
T3 sequence (P15823 whole entry): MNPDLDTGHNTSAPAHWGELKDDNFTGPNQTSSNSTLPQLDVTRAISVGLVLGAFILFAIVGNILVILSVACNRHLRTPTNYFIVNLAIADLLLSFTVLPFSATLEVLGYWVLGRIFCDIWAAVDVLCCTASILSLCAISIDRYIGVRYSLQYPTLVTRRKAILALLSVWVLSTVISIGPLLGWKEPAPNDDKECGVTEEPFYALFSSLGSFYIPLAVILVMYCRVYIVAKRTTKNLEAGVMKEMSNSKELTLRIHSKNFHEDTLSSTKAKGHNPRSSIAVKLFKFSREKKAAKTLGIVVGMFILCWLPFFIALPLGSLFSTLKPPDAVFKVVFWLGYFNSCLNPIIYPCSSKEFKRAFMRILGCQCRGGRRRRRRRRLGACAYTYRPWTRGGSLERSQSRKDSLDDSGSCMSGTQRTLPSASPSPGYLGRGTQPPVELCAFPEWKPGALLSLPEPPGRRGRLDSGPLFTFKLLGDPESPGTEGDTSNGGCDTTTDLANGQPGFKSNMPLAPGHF
T3 sequence (P23944 whole entry): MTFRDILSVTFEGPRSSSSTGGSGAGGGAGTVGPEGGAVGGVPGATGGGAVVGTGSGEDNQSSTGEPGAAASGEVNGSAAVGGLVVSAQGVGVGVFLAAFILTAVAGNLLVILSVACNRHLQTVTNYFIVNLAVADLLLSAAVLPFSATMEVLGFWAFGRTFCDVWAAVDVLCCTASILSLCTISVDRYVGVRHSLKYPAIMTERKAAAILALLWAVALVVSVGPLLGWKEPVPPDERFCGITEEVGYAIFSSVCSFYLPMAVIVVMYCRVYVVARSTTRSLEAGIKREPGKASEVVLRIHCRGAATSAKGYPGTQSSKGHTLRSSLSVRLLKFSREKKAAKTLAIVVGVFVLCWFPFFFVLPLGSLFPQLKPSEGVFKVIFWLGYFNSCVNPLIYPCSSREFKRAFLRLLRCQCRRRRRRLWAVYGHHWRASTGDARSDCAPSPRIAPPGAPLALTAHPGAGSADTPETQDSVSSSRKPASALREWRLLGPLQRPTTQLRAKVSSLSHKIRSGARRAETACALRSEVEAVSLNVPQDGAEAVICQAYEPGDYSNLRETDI
T3 sequence (P43140 whole entry): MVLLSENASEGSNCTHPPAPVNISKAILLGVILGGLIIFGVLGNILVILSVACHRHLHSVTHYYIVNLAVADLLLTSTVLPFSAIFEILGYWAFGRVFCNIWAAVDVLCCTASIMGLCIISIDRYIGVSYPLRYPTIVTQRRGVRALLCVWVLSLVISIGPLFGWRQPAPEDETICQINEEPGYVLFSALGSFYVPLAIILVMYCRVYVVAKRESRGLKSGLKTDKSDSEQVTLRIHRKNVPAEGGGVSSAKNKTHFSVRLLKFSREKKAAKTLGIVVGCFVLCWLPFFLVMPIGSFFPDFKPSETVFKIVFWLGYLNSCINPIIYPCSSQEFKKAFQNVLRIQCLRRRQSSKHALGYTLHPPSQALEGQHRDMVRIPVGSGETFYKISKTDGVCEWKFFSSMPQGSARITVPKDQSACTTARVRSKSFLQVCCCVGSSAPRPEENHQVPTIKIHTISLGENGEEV

Rattus norvegicus [6] = test: Effective intraperitoneal dose in vivo in rat after 60 mins to induce lower lip retraction; type: functional; conditions: ip, 1 h; method in brief: as §1

Row | SMILES | ED50 (Rattus norvegicus [1]) [mg/kg] | ED50 (Rattus norvegicus [2]) [mg/kg] | EC50 [3] [nM] | Ki [4] [nM] | Ki (D(2) dopamine receptor) [nM] | Log Ki [5] | ED50 (Rattus norvegicus [6]) [mg/kg]
1 | CCNc1cccc(CNCC2(F)CCN(C(=O)c3ccc(F)c(Cl)c3)CC2)n1 | 0.11 | 0.32 | 13.2 |  |  |  | 
2 | O=C(c1ccc(Cl)c(Cl)c1)N1CCC(CNCc2cccc(-n3cccn3)n2)CC1 |  |  | 30.9 |  |  |  | 
3 | Cc1cc(CNCC2(F)CCN(C(=O)c3ccc(F)c(Cl)c3)CC2)nc(N(C)C)c1 | 0.32 | 0.89 | 33.1 | 0.562 |  |  | 
4 | O=C(c1ccc(Cl)c(Cl)c1)N1CCC(CNCc2cccc(-c3cnco3)n2)CC1 |  |  | 2 |  |  |  | 
5 | N#CC1(CNCc2cccc(-n3cccn3)n2)CCN(C(=O)c2ccc(Cl)c(Cl)c2)CC1 |  |  | 162 | 6.92 |  |  | 
6 | O=C(c1ccc(Cl)c(Cl)c1)N1CCC(CNCc2cccc(N3CCC3)n2)CC1 |  |  | 7.08 |  |  |  | 
7 | Cc1ccc(CNCC2(F)CCN(C(=O)c3ccc(F)c(Cl)c3)CC2)nc1-n1cccn1 | 0.32 | 1.3 | 14.8 | 0.447 |  |  | 
8 | O=C(c1ccc(Cl)c(Cl)c1)N1CCC(CNCc2cccc(-c3ccco3)n2)CC1 |  |  | 5.25 |  |  |  | 
9 | Cc1ccc(CNCC2(F)CCN(C(=O)c3ccc(F)c(Cl)c3)CC2)nc1-c1cc[nH]n1 | 0.32 | 0.89 | 2.75 | 2.19 |  |  | 
10 | O=C(c1ccc(Cl)c(Cl)c1)N1CCC(CNCc2cccc(-c3cccs3)n2)CC1 |  |  | 5.75 |  |  |  | 
11 | CN(C)c1cccc(CNCC2(F)CCN(C(=O)c3cccc(Cl)c3)CC2)n1 | 0.08 | 0.32 | 10 | 0.0977 | 617 | -6.81 | 0.11
12 | O=C(c1ccc(Cl)c(Cl)c1)N1CCC(CNCc2ncccc2F)CC1 |  |  |  | 15.1 |  |  | 
13 | CN(C)c1cccc(CNCC2CCN(C(=O)c3ccc(Cl)c(Cl)c3)CC2)n1 |  |  | 20.4 |  |  |  | 
14 | O=C(c1ccc(Cl)c(Cl)c1)N1CC=C(CNCc2cccc(-n3cccn3)n2)CC1 |  |  | 269 | 6.03 |  |  | 
15 | CCc1ccc(CNCC2(F)CCN(C(=O)c3ccc(F)c(Cl)c3)CC2)nc1 | 1.3 | 1.8 | 407 | 8.91 |  |  | 
16 | CC(C)c1ccc(CNCC2(F)CCN(C(=O)c3ccc(F)c(Cl)c3)CC2)nc1 |  |  |  | 35.5 |  |  | 
17 | CNc1cccc(CNCC2(F)CCN(C(=O)c3ccc(Cl)c(Cl)c3)CC2)n1 | 0.11 | 0.32 | 6.61 |  |  | -6.92 | 0.23
18 | O=C(c1ccc(F)c(Cl)c1)N1CCC(F)(CNCc2cccc(-n3cccn3)n2)CC1 | 0.32 | 1.3 | 12.3 | 0.49 |  |  | 
